# Assay results published in ChEMBL document CHEMBL1141957, “Screening of electrophilic compounds yields an aziridinyl peptide as new active-site directed SARS-CoV main protease inhibitor” (Bioorg Med Chem Lett, 2005).
# pKi: −log10 of the molar value.
# Legend:
# [1] = target: Replicase polyprotein 1a (Severe acute respiratory syndrome-related coronavirus) (UniProt P0C6U8); assay: Inhibition of Mpro in SARS-CoV at 100 uM in FRET-based assay
# How it was run: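 Fluorimetric read-out: SARS-CoV Mpro cleavage of a FRET-pair-labeled peptide substrate. Percent inhibition reported as the mean of at least 2 independent assays.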
# [2] = target: Replicase polyprotein 1a (Severe acute respiratory syndrome-related coronavirus) (UniProt P0C6U8); assay: Inhibition of Mpro in SARS-CoV at 100uM
# Procathepsin L = Procathepsin L (Homo sapiens, UniProt P07711); assay: Inhibitory activity against cathepsin L
# [3] = target: Replicase polyprotein 1a (Severe acute respiratory syndrome-related coronavirus) (UniProt P0C6U8); assay: Inhibition of Mpro in SARS-CoV at 100 uM in HPLC assay
# Procathepsin L, sequence (P07711 whole entry): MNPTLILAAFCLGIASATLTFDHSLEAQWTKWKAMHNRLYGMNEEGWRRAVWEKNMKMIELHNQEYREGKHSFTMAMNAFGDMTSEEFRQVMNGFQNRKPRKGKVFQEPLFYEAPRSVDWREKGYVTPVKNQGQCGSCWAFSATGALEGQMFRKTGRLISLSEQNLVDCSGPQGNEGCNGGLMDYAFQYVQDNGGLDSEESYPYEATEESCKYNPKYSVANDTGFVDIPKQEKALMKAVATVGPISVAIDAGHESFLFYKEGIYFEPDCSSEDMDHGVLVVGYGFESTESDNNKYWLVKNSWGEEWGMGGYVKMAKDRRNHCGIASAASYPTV
SMILES,inhibition [1] [%],inhibition [2] [%],other results
CC(C)[C@H](NC(=O)C1C(c2ccccc2)N1Cc1ccccc1)C(=O)OCc1ccccc1 (stereo partly specified),22,,
COC(=O)[C@H]1N[C@H]1C(=O)OC,,< 10,
CCOC(=O)[C@H]1N[C@@H]1C(=O)N[C@H](C(=O)OCc1ccccc1)[C@@H](C)CC,,< 10,
O=C(N[C@@H](Cc1ccccc1)C(=O)OCc1ccccc1)C1C(c2ccccc2)N1Cc1ccccc1 (stereo partly specified),30,,
C[C@@H]1O[C@@H]1C(=O)N[C@@H](Cc1ccccc1)C(=O)OCc1ccccc1,28,,
CC1C(C(=O)N[C@@H](Cc2ccccc2)C(=O)OCc2ccccc2)N1Cc1ccccc1 (stereo partly specified),34,,
COC(=O)C1(C(=O)OC)NC1C (stereo unspecified),,< 10,
CCOC(=O)N1C(C)C1(C(=O)OC)C(=O)OC (stereo unspecified),,< 10,
CC[C@H](C)[C@@H](C(=O)OCc1ccccc1)N1CC1C(=O)OC (stereo partly specified),30,,
COC(=O)CN1CC1C(=O)OC (stereo unspecified),30,,
COC(=O)C1CN1[C@@H](C)C(=O)OC (stereo partly specified),39,,
COC(=O)C1CN1CCCC[C@H](NC(=O)OCc1ccccc1)C(=O)OC (stereo partly specified),48,,
C[C@@H]1O[C@@H]1C(=O)N[C@H](Cc1ccccc1)C(=O)OCc1ccccc1,,< 10,
CC(C)(C)OC(=O)N[C@H](C(=O)N1[C@H](C(=O)OCc2ccccc2)[C@H]1C(=O)OCc1ccccc1)N1CCCCC1,29,,pKi (Procathepsin L): 5.19
CCOC(=O)C1C(C)N1Cc1ccccc1 (stereo unspecified),,< 10,
COC(=O)C1CN1[C@@H](CC(=O)OCc1ccccc1)C(=O)OCc1ccccc1 (stereo partly specified),28,,
COC(=O)C1C(c2ccccc2)N1Cc1ccccc1 (stereo unspecified),,< 10,
COC(=O)C1CN1[C@@H](CCSC)C(=O)OC (stereo partly specified),28,,
C[C@H]1O[C@H]1C(=O)O,,< 10,

SMILES,inhibition [1] [%],inhibition [2] [%],other results
CCOC(=O)C1OC1C(=O)N[C@@H](Cc1ccccc1)C(=O)OCc1ccccc1 (stereo partly specified),22,,
CCOC(=O)[C@H]1N[C@@H]1C(=O)NCC(=O)NCC(=O)OCc1ccccc1,54,,inhibition [3]: 75%
COC(=O)C1CN1[C@H](C(=O)OCc1ccccc1)C(C)C (stereo partly specified),20,,
C[C@H]1O[C@H]1C(=O)N[C@@H](Cc1ccccc1)C(=O)OCc1ccccc1,15,,
C[C@H]1[C@@H](C(=O)N[C@@H](Cc2ccccc2)C(=O)OCc2ccccc2)N1Cc1ccccc1 (stereo partly specified),24,,
COC(=O)C1CN1CC(=O)OCc1ccccc1 (stereo unspecified),26,,
C[C@@H]1O[C@@H]1C(=O)N[C@H](Cc1ccccc1)C(=O)O,,< 10,
COC(=O)C1CN1[C@H](C(=O)OC)C(C)C (stereo partly specified),30,,
CCOC(=O)[C@H]1[C@H](C(=O)OCC)N1C(=O)[C@@H]1CCCN1C(=O)[C@H](CC(C)C)NC(=O)OC(C)(C)C,16,,
C[C@H]1O[C@H]1C(=O)N[C@@H](Cc1ccccc1)C(=O)O,,< 10,
CC(C)C[C@@H]1O[C@@H]1[C@H](Cc1ccccc1)NC(=O)OC(C)(C)C,,< 10,
CC(C)[C@H](NC(=O)[C@@H]1O[C@@H]1C)C(=O)OCc1ccccc1,10,,
COC(=O)C1CN1[C@@H](CC(C)C)C(=O)OCc1ccccc1 (stereo partly specified),34,,
COC(=O)[C@H]1O[C@H]1C(=O)OC,,< 10,
COC(=O)C1(C(=O)OC)C(C)N1C(=O)OC(C)(C)C (stereo unspecified),,< 10,
CCOC(=O)[C@H]1[C@H](C(=O)OCC)N1C(=O)[C@@H](NC(=O)OC(C)(C)C)C(C(C)C)N1CCC1 (stereo partly specified),16,,pKi (Procathepsin L): 5.32
CCOC(=O)[C@H]1N[C@H]1C(=O)OCC,,< 10,
COC(=O)CN1CC1C(=O)N[C@@H](Cc1ccccc1)C(=O)OC (stereo partly specified),,< 10,
C[C@H]1O[C@H]1C(=O)N[C@H](Cc1ccccc1)C(=O)OCc1ccccc1,,< 10,
